This passage reports IC50 results from ChEMBL document CHEMBL1143813, “Assessment and continued validation of the malaria SYBR green I-based fluorescence assay for use in malaria drug screening” (Antimicrob Agents Chemother, 2007).

Molecules are shown by their SMILES. Values after ≈ are worked out from the molar mass of the structure shown.

Format in all cases: functional, organism-based
The subject of assay [1] is Plasmodium falciparum. In words: (§1) In vitro antimalarial activity against Plasmodium falciparum D6 after 72 hrs in SYBR green fluorescence assay. The following applies: D6, 72 h. Summed up:
(§2)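 P. falciparum D6 or W2 at late-ring/early-trophozoite stage, conditioned 3–4 days in the test medium (TCM, TCMA with Albumax I in place of plasma, FAF folic acid/pABA-free, or FAFA). Cultured 72 h at 37°C (5% CO₂, 5% O₂, N₂) with 11 twofold drug dilutions, 1% parasitemia, 2% hematocrit. SYBR green I lysis buffer added, 1 h at room temperature, RFU read. Plate-edge wells excluded.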

The test system of assay [2] is Plasmodium falciparum. In words: In vitro antimalarial activity against Plasmodium falciparum W2 after 72 hrs by SYBR green fluorescence assay. As to conditions: W2, 72 h. In outline:
as §2

Assay [3] relates to Plasmodium falciparum. In words: (§3) In vitro antimalarial activity against Plasmodium falciparum W2 after 72 hrs in SYBR green fluorescence assay. The following applies: W2, 72 h.
Assay [4] relates to Plasmodium falciparum. Described as §1. The following applies: D6, 72 h. Summed up: as §2
The source holds these as a separate data set.

For assay [5], the system named is Plasmodium falciparum. The assay is described as §1. As to conditions: D6, 72 h. In outline:
as §2
This is another data set of the same source.

Assay [6] relates to Plasmodium falciparum. In words: Antimalarial activity against Plasmodium falciparum D6 as reduced [3H]hypoxanthine uptake after 72 hrs.
Assay [7] concerns Plasmodium falciparum. In words: In vitro antimalarial activity against Plasmodium falciparum D6 after 72 hrs by SYBR green fluorescence assay. As to conditions: D6, 72 h. Summed up: as §2
For assay [8], the system named is Plasmodium falciparum. The assay is described as §3. As to conditions: W2, 72 h. In outline: as §2
This is another data set of the same source.

Assay [9] has as its system Plasmodium falciparum. In words: Antimalarial activity against Plasmodium falciparum W2 as reduced [3H]hypoxanthine uptake after 72 hrs.
Assay [10] concerns Plasmodium falciparum. Described as §3. The following applies: W2, 72 h. This is another data set of the same source.

With `C=CC1CN2CC[C@H]1C[C@H]2[C@H](O)c1ccnc2ccc(OC)cc12` (single isomer, unassigned) [QUININE], the IC50 in assay [1] was determined as 14.9 ng/mL (≈ 0.0459 µM); in [2] it was 128 ng/mL (≈ 0.396 µM); in assay [3], 162 ng/mL (≈ 0.5 µM); in assay [4] it was 11.9 ng/mL (≈ 0.0367 µM); in [5], 15.8 ng/mL (≈ 0.0487 µM); in assay [6], 5 ng/mL (≈ 0.0154 µM). Further, the IC50 was 11.3 ng/mL (≈ 0.0348 µM) in assay [7], 167 ng/mL (≈ 0.516 µM) in [8] and 36 ng/mL (≈ 0.111 µM) in assay [9].
For `C[C@@H]1CC[C@H]2[C@@H](C)C(=O)O[C@@H]3O[C@@]4(C)CC[C@@H]1[C@]32OO4` [ARTEMISININ], the IC50 in assay [10] stood at 1.1 ng/mL (≈ 0.0039 µM); in assay [3], 1.2 ng/mL (≈ 0.00425 µM); in assay [4], 1.6 ng/mL (≈ 0.00567 µM); in assay [5], 1.25 ng/mL (≈ 0.00443 µM); in [6], 2.4 ng/mL (≈ 0.0085 µM); in assay [8], 1 ng/mL (≈ 0.00354 µM). The compound also registered an IC50 in assay [9] of 1.7 ng/mL (≈ 0.00602 µM).
As for `CC[C@H]1OC(=O)[C@H](C)[C@@H](O[C@H]2C[C@@](C)(OC)[C@@H](O)[C@H](C)O2)[C@H](C)[C@@H](O[C@@H]2O[C@H](C)C[C@H](N(C)C)[C@H]2O)[C@](C)(O)C[C@@H](C)CN(C)[C@H](C)[C@@H](O)[C@]1(C)O` [AZITHROMYCIN], the IC50 in assay [1] was 10100 ng/mL (≈ 13.4 µM); in assay [10], 4490 ng/mL (≈ 5.99 µM); in assay [2] it was 2730 ng/mL (≈ 3.65 µM); in assay [3] it was 1850 ng/mL (≈ 2.47 µM); in [4], 14400 ng/mL (≈ 19.2 µM); in assay [5], 10100 ng/mL (≈ 13.5 µM). Moreover, the IC50 in assay [6] is 3750 ng/mL (≈ 5 µM); in [7] it was 15300 ng/mL (≈ 20.4 µM); in assay [8] it was 1620 ng/mL (≈ 2.17 µM); in [9], 5500 ng/mL (≈ 7.34 µM).
Regarding `Nc1ccc(S(=O)(=O)c2ccc(N)cc2)cc1` [DAPSONE], the 50% inhibitory concentration (IC50) in assay [1] came out at 3.1 ng/mL (≈ 0.0125 µM); in assay [10], 242 ng/mL (≈ 0.973 µM); in assay [3] it was 156 ng/mL (≈ 0.629 µM); in assay [4] it was 10.2 ng/mL (≈ 0.0411 µM); in [6] it was 2.9 ng/mL (≈ 0.0117 µM); in [9], 124 ng/mL (≈ 0.5 µM).
With `C[C@H]1c2cccc(O)c2C(=O)C2=C(O)[C@]3(O)C(=O)C(C(N)=O)=C(O)[C@@H](N(C)C)[C@@H]3[C@@H](O)[C@@H]21.O` [DOXYCYCLINE], the half-maximal inhibitory concentration (IC50) amounted to 857 ng/mL in assay [1]; 2130 ng/mL in assay [10]; 2280 ng/mL in assay [2]; 1860 ng/mL in assay [3]; 1850 ng/mL in [4]; 1180 ng/mL in assay [5]. Besides, the IC50 in [6] is 483 ng/mL; in assay [7] it was 2370 ng/mL; in assay [8], 2410 ng/mL; in assay [9], 814 ng/mL.
In the case of `O[C@@H](c1cc(C(F)(F)F)nc2c(C(F)(F)F)cccc12)[C@H]1CCCCN1` [MEFLOQUINE], the IC50 in [1] is 32.8 ng/mL (≈ 0.0867 µM); in assay [10], 9.7 ng/mL (≈ 0.0256 µM); in [2], 8.9 ng/mL (≈ 0.0235 µM); in assay [3], 17.4 ng/mL (≈ 0.046 µM); in assay [4], 16 ng/mL (≈ 0.0423 µM); in assay [5] it was 43.7 ng/mL (≈ 0.116 µM). The IC50 turned out to be 19.9 ng/mL (≈ 0.0526 µM) in assay [7], 16.2 ng/mL (≈ 0.0428 µM) in assay [8] and 2.3 ng/mL (≈ 0.00608 µM) in assay [9].
On to `CCc1nc(N)nc(N)c1-c1ccc(Cl)cc1` [PYRIMETHAMINE], for which the IC50 in assay [1] was determined as 0.5 ng/mL (≈ 0.00201 µM); in [10], 37.6 ng/mL (≈ 0.151 µM); in assay [4], 0.4 ng/mL (≈ 0.00161 µM); in assay [6] it was 0.1 ng/mL (≈ 0.000402 µM); in assay [9], 11.9 ng/mL (≈ 0.0478 µM).
For `COc1ncnc(NS(=O)(=O)c2ccc(N)cc2)c1OC` [SULFADOXINE], the IC50 is 10.5 ng/mL (≈ 0.0338 µM) in assay [1]; 2420 ng/mL (≈ 7.79 µM) in assay [10]; 1640 ng/mL (≈ 5.29 µM) in assay [3]; 2.4 ng/mL (≈ 0.00773 µM) in assay [4]; 16 ng/mL (≈ 0.0516 µM) in assay [6]; 1110 ng/mL (≈ 3.59 µM) in assay [9].
